The values below come from ChEMBL document CHEMBL3351508, “Second-generation antibacterial benzimidazole ureas: discovery of a preclinical candidate with reduced metabolic liability” (J Med Chem, 2014).

Data set [1] has as its system Haemophilus influenzae. Put plainly: Antibacterial activity against Haemophilus influenzae ATCC 49247 by CLSI method. In kind it is functional. In outline: (§1)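 Broth microdilution MIC in liquid medium following CLSI methods, with ATCC strains. Each run was accepted only if comparator antibiotics fell within their recommended quality-control ranges for the appropriate ATCC strain.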

For data set [2], the system named is Moraxella catarrhalis. The experiment in a line: Antibacterial activity against Moraxella catarrhalis ATCC 25238 by CLSI method. In kind it is functional. The procedure, abridged:
as §1

For data set [3], the species on record is Rattus norvegicus. Put plainly: Drug metabolism in rat assessed as reactive metabolites as rat liver protein binding per mg of protein at 100 uCi for 6 days measured on day 7. In kind it is ADME, organism-based. Particulars: in vivo, 144 h. In outline:
(§2)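 Male rats were dosed with unlabeled compound at 90 mg/kg for 6 or 13 days, then given 100 μCi ¹⁴C-labeled compound on day 7 or 14 and killed 4 h later. Liver S9 (9000g) was washed with acetonitrile until free of unbound label and the pellet dissolved in 1 N NaOH at 60 °C. Radioactivity was counted by scintillation, normalized to Bradford protein, and expressed as pmol/mg.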

A short description of data set [4]: Inhibition of Staphylococcus aureus DNA topoisomerase-4 C2E2 using pBR322 plasmid DNA as substrate by coupled enzyme reaction assay.
The test system of data set [5] is Staphylococcus epidermidis. Put plainly: Antibacterial activity against Staphylococcus epidermidis ATCC 12228 by CLSI method. The class given is functional. The procedure, abridged: as §1
Data set [6] is filed under the species Rattus norvegicus. Put plainly: Drug metabolism in rat assessed as reactive metabolites as rat liver protein binding per mg of protein at 100 uCi for 13 days measured on day 14. The class given is ADME, organism-based. Particulars: in vivo, 312 h. The procedure, abridged:
as §2

Data set [7] relates to Streptococcus pneumoniae. Put plainly: Antibacterial activity against Streptococcus pneumoniae ATCC 10015 by CLSI method. In kind it is functional. The procedure, abridged:
as §1

Data set [8] has as its system Staphylococcus aureus. Put plainly: Antibacterial activity against Staphylococcus aureus ATCC 29213 by CLSI method. The class given is functional. In outline:
as §1

Data set [9] deals with Staphylococcus aureus. Put plainly: Antibacterial activity against Staphylococcus aureus ATCC 29213 by CLSI method in presence of human 50% serum. In kind it is functional. The procedure, abridged:
as §1

For data set [10], the system named is Enterococcus faecalis. The experiment in a line: Antibacterial activity against Enterococcus faecalis ATCC 29212 by CLSI method. The class given is functional. In outline: as §1
Data set [11] relates to Enterococcus faecium. Put plainly: Antibacterial activity against Enterococcus faecium ATCC 49624 by CLSI method. In kind it is functional. In outline: as §1
The nature of data set [12]: Drug metabolism in rat assessed as metabolites in urine at 30 mg/kg, po. In kind it is ADME, organism-based. The arrangement: dose 30 mg/kg, route oral. Particulars: in vivo.
Data set [13] deals with Cytochrome P450 2C9 (Homo sapiens, UniProt P11712). The experiment in a line: Drug metabolism in recombinant CYP2C9 (unknown origin) at 1 uM after 30 mins. The class given is ADME. Particulars: recombinant enzyme, 0.5 h. The procedure, abridged: (§3)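 Parent at 1 and 10 μM was incubated with individual recombinant CYP supersomes, with and without NADPH, for 0, 15 and 30 min. Formation of the imine metabolite was quantified by LC-MS/MS.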

Data set [14] deals with T1, Cytochrome P450 2B6 (Homo sapiens, UniProt P20813).
T1 sequence (P20813 whole entry): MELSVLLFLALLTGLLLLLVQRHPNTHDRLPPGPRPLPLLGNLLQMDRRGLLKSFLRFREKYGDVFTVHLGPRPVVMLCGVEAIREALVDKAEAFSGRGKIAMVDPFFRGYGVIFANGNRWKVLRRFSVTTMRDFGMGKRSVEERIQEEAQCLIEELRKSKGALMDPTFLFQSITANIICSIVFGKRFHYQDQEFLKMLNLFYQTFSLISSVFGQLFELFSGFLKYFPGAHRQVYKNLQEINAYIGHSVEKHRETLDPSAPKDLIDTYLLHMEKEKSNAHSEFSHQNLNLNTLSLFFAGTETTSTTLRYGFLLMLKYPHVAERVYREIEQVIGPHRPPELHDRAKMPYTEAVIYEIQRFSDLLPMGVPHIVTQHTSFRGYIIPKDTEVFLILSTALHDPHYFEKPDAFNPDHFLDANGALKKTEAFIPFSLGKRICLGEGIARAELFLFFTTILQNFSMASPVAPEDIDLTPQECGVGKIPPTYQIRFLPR
The experiment in a line: Drug metabolism in recombinant CYP2B6 (unknown origin) at 1 uM after 30 mins. In kind it is ADME. Particulars: recombinant enzyme, 0.5 h. In outline:
as §3

Data set [15] deals with Plasma. The experiment in a line: Drug metabolism in rat assessed as metabolites in plasma at 30 mg/kg, po. The class given is ADME, organism-based. The arrangement: dose 30 mg/kg, route oral. Particulars: in vivo.
The test system of data set [16] is Staphylococcus aureus. Put plainly: Antibacterial activity against methicillin-susceptible Staphylococcus aureus ATCC 29213 infected in mouse thigh assessed reduction in colony forming unit at 25 mg/kg, po bid after 72 hrs. The class given is functional.
Data set [17] can be described thus: Drug metabolism in rat assessed as metabolites in bile at 30 mg/kg, po. The arrangement: dose 30 mg/kg, route oral. In kind it is ADME, organism-based. Particulars: in vivo.
The target of data set [18] is Cytochrome P450 2C19 (Homo sapiens, UniProt P33261). Put plainly: Drug metabolism in recombinant CYP2C19 (unknown origin) at 1 uM after 30 mins. In kind it is ADME. Particulars: recombinant enzyme, 0.5 h. In outline: as §3
For data set [19], the target named is DNA gyrase (Escherichia coli, UniProt P0AES4+P0AES6). Put plainly: Inhibition of […] Escherichia coli DNA gyrase A2B2 using pBR322 plasmid DNA as substrate by coupled enzyme reaction assay. The class given is protein-complex assay.
A short description of data set [20]: Drug metabolism in rat assessed as metabolites in feces at 30 mg/kg, po. The class given is ADME, organism-based. Also on record: dose 30 mg/kg, route oral. The conditions noted are these: in vivo.
In data set [21] the target is T2, Cytochrome P450 2C8 (Homo sapiens, UniProt P10632).
T2 sequence (P10632 whole entry): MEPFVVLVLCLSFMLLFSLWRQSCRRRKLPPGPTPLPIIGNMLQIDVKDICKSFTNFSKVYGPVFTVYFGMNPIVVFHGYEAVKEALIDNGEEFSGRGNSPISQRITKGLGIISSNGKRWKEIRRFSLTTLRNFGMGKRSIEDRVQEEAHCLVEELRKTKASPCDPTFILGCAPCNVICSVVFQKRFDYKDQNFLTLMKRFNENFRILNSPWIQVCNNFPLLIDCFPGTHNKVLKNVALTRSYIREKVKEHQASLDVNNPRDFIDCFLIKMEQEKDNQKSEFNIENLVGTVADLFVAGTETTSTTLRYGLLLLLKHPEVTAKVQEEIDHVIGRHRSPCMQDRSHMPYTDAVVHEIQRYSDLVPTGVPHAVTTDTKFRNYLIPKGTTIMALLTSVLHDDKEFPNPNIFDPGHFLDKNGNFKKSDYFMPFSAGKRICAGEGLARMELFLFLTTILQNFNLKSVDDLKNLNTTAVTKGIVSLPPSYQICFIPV
Put plainly: Drug metabolism in recombinant CYP2C8 (unknown origin) at 1 uM after 30 mins. The class given is ADME. The conditions noted are these: recombinant enzyme, 0.5 h. The procedure, abridged:
as §3

≈ marks a conversion by molar mass, not a printed value.

Sequence of Cytochrome P450 2C9 (P11712 whole entry): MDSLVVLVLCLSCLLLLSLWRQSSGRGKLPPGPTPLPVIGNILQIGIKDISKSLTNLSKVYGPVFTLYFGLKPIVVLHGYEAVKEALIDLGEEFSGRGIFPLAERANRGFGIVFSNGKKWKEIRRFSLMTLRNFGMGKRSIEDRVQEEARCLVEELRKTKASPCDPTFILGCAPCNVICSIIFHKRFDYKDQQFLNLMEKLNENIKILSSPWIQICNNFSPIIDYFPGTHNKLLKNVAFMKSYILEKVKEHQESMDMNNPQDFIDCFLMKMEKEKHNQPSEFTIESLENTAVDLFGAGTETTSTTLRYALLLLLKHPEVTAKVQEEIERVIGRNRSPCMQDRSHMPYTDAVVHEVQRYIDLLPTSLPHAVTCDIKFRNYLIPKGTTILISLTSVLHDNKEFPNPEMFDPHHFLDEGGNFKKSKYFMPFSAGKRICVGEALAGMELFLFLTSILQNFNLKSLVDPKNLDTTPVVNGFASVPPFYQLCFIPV
Sequence of Cytochrome P450 2C19 (P33261 whole entry): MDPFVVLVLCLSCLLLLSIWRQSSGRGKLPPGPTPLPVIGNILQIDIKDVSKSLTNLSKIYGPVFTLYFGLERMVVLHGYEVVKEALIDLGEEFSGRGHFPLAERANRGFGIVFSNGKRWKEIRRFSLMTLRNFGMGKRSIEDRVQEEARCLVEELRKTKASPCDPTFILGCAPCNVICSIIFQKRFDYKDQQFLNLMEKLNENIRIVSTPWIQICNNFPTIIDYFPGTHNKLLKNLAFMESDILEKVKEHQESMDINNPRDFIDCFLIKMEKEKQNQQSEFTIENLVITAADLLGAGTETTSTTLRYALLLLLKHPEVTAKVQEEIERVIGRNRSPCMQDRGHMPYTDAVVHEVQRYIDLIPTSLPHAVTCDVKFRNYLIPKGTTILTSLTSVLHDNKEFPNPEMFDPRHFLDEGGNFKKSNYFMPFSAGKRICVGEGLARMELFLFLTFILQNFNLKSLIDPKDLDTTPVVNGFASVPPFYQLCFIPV

Broadly, the Ki is the equilibrium dissociation constant of an inhibitor or competing ligand from its target. High values mean lower affinity, low ones higher affinity. Consider `CCNC(=O)Nc1nc2cc(-c3cnc(C(C)(C)O)nc3)c(F)c([C@H]3CCCO3)c2[nH]1`, for which the MIC in data set [1] is 0.5 µg/mL (≈ 1.17 µM); in [2] it was at most 0.016 µg/mL; in data set [5], at most 0.008 µg/mL; in [7], at most 0.008 µg/mL; in data set [8], 0.032 µg/mL (≈ 0.0747 µM); in [9] it was 0.25 µg/mL. Besides, the MIC in [10] stood at 0.032 µg/mL (≈ 0.0747 µM); in [11], 0.125 µg/mL (≈ 0.292 µM). The Drug metabolism in data set [3] and in [6] was under 5 pmol in each case. This molecule also yielded a Ki in data set [4] of 9 nM.
`CCNC(=O)Nc1nc2cc(-c3cncc(F)c3)cc(-c3ncccn3)c2[nH]1`: the MIC in data set [1] was 1 µg/mL (≈ 2.65 µM); in data set [7], at most 0.008 µg/mL; in [8], 0.016 µg/mL (≈ 0.0424 µM); in data set [9] it was 0.25 µg/mL; in data set [10], under 0.008 µg/mL. Besides, the Drug metabolism entry in data set [12], in data set [13], in [14], in data set [15], in [17] and in data set [18] was “metabolite_notdetected” throughout. In addition, the Drug metabolism entry in data set [20] and in data set [21] was “metabolite_notdetected” in each case. The Ki in [4] was under 6 nM; in [19], 5 nM. In data set [16], the log10cfu is given as over 4.
